Assay results published in ChEMBL document CHEMBL5653631, “A Potent and Selective ULK1 Inhibitor Suppresses Autophagy and Sensitizes Cancer Cells to Nutrient Stress” (iScience, 2018).
One block for each compound: values may come before it.

Assays:
[1] = target: T1, Serine/threonine-protein kinase Sgk2 (Homo sapiens) (UniProt Q9HBY8); assay: Inhibition of human recombinant SGK2 at 500 nM related to control ULK1
T1 sequence (whole entry): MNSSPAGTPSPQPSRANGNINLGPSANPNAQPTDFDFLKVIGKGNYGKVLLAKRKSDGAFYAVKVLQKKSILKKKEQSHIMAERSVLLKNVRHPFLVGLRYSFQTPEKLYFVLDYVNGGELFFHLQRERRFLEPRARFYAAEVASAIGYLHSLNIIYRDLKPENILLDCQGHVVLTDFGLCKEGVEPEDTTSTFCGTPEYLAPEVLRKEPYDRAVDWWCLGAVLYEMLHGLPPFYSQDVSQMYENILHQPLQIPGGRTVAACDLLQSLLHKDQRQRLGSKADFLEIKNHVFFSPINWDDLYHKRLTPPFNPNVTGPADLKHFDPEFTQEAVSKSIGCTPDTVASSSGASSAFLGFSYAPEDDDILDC

[2] = target: T2, Muscle, skeletal receptor tyrosine-protein kinase (Homo sapiens) (UniProt O15146); assay: Inhibition of human recombinant MUSK at 500 nM related to control ULK1
T2 sequence (whole entry): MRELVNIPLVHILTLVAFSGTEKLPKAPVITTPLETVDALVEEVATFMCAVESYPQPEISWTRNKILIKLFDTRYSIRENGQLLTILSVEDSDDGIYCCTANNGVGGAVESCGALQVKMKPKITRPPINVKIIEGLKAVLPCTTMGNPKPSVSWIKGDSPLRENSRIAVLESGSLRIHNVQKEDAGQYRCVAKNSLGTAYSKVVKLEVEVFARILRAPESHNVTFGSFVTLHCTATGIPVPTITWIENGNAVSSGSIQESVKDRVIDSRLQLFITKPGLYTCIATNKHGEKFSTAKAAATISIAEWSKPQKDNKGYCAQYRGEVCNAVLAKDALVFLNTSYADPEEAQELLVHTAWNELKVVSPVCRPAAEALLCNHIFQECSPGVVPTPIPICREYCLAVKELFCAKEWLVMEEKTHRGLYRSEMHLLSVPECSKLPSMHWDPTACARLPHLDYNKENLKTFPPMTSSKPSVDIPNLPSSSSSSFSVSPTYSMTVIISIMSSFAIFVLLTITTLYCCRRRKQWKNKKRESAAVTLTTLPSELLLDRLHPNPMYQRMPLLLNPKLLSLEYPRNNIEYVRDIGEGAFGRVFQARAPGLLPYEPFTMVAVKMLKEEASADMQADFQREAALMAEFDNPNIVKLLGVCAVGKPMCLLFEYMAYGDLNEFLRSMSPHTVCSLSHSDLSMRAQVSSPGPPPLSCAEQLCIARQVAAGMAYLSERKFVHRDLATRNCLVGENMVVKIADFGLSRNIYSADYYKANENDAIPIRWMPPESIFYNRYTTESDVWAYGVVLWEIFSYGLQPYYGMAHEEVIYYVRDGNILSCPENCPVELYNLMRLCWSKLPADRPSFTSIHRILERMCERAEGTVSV

[3] = target: Insulin receptor (Homo sapiens) (UniProt P06213); assay: Inhibition of human recombinant INSR at 500 nM in presence of ATP by radiometric assay relative to control
[4] = target: T3, Activin receptor type-1B (Homo sapiens) (UniProt P36896); assay: Inhibition of human recombinant ALK4 at 500 nM related to control ULK1
T3 sequence (whole entry): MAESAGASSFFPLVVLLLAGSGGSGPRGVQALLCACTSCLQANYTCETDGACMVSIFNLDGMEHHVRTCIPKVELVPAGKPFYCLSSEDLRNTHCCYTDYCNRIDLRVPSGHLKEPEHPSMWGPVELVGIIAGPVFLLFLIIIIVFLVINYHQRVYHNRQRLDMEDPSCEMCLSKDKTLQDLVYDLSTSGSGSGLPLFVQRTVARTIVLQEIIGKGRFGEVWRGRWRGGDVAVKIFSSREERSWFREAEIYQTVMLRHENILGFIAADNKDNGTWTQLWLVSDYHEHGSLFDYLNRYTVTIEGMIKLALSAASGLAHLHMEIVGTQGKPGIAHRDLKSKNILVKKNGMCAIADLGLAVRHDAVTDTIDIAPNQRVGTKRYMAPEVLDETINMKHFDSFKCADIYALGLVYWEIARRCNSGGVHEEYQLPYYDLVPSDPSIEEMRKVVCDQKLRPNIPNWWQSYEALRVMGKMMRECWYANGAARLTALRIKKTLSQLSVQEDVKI
Procedure, shortened: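 Panel of 327 recombinant human kinases, each assayed in vitro by radiometric activity assay in duplicate at a single inhibitor concentration per compound, chosen with reference to its ULK1 inhibition. Activity remaining was expressed as percent of vehicle control, and percent inhibition was calculated as 100 minus percent activity remaining.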

[5] = target: Serine/threonine-protein kinase 32B (Homo sapiens) (UniProt Q9NY57); assay: Inhibition of human recombinant YANK2 at 15 nM related to control ULK1
Sequence of Serine/threonine-protein kinase 32B (Homo sapiens) (Q9NY57 whole entry): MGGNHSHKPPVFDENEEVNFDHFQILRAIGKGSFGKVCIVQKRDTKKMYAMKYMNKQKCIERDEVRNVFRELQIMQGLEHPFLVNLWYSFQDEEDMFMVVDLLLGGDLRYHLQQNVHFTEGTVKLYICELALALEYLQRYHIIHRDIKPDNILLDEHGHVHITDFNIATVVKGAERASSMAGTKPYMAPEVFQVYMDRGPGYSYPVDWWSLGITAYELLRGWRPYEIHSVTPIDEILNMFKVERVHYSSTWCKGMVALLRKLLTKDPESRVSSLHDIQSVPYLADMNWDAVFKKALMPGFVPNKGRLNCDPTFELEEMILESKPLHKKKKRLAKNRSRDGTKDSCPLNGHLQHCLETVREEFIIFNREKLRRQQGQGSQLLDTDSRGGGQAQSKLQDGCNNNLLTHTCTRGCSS

[6] = target: Glycogen synthase kinase-3 alpha (Homo sapiens) (UniProt P49840); assay: Inhibition of human recombinant GSK3A at 15 nM related to control ULK1
Sequence of Glycogen synthase kinase-3 alpha (Homo sapiens) (P49840 2-483 limits assumed): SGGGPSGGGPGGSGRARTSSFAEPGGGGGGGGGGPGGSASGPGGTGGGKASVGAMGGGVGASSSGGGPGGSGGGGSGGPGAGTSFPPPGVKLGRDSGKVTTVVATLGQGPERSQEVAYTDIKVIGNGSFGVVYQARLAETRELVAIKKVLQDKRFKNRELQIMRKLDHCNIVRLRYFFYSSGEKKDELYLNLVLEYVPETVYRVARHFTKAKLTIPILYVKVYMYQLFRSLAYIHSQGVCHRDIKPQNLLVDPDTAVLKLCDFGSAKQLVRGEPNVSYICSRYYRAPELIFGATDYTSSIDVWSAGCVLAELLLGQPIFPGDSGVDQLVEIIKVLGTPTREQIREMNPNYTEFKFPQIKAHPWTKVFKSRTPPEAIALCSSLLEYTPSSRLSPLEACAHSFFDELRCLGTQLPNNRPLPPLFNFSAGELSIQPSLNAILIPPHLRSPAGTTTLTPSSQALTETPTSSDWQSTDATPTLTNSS

[7] = target: T4, MAPK/MAK/MRK overlapping kinase (Homo sapiens) (UniProt Q9UQ07); assay: Inhibition of human recombinant MOK at 15 nM in presence of ATP by radiometric assay relative to control
T4 sequence (whole entry): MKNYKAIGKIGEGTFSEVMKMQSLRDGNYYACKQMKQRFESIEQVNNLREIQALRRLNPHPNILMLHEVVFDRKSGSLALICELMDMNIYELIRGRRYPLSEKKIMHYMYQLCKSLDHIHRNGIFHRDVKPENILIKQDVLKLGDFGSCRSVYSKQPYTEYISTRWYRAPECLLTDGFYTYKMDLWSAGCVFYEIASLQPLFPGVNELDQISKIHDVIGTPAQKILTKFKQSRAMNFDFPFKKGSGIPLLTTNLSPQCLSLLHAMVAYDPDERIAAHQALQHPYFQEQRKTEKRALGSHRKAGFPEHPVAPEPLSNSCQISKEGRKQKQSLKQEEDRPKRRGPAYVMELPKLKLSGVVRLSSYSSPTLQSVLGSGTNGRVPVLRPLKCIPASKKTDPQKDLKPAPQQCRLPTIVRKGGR

[8] = target: Tyrosine-protein kinase Lck (Homo sapiens) (UniProt P06239); assay: Inhibition of human recombinant LCK at 15 nM related to control ULK1
Sequence of Tyrosine-protein kinase Lck (Homo sapiens) (P06239 2-509 limits assumed): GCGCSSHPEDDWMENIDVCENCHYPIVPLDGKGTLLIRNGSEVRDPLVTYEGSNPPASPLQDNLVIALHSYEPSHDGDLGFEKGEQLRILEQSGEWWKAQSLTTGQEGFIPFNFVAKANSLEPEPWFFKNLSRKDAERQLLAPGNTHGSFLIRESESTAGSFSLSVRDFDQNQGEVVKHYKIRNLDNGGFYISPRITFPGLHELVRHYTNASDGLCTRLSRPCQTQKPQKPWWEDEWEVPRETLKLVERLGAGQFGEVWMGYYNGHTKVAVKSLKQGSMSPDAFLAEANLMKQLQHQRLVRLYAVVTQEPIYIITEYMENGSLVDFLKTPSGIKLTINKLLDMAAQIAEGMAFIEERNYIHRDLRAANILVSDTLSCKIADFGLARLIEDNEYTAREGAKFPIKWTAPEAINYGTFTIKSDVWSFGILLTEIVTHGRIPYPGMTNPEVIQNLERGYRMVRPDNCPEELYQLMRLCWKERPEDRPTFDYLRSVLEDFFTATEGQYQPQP

[9] = target: Serine/threonine-protein kinase MARK1 (Homo sapiens) (UniProt Q9P0L2); assay: Inhibition of human recombinant MARK1 at 40 nM related to control ULK1
Sequence of Serine/threonine-protein kinase MARK1 (Homo sapiens) (Q9P0L2 whole entry, looked up): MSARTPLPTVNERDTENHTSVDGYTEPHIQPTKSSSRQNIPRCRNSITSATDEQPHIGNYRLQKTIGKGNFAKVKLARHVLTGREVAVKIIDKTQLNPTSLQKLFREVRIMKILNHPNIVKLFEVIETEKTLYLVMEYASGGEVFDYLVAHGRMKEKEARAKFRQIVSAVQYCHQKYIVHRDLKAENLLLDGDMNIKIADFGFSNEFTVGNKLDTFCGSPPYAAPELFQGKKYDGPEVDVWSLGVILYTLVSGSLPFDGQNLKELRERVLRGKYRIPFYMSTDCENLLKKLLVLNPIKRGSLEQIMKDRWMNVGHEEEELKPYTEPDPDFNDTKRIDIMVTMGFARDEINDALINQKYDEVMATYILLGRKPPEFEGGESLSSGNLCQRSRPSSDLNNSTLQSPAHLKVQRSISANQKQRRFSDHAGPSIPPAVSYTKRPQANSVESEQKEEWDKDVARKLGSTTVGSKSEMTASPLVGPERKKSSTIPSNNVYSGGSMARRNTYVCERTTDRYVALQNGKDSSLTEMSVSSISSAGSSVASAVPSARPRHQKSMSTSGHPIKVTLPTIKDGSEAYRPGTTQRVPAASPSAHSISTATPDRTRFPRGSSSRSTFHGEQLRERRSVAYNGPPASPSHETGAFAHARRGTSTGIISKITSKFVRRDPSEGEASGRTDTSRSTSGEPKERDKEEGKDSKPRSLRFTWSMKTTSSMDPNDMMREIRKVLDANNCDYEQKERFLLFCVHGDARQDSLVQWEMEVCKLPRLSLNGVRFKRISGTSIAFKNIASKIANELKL

[10] = target: Mitogen-activated protein kinase kinase kinase 10 (Homo sapiens) (UniProt Q02779); assay: Inhibition of human recombinant MLK2 at 40 nM related to control ULK1
Sequence of Mitogen-activated protein kinase kinase kinase 10 (Homo sapiens) (Q02779 whole entry, looked up): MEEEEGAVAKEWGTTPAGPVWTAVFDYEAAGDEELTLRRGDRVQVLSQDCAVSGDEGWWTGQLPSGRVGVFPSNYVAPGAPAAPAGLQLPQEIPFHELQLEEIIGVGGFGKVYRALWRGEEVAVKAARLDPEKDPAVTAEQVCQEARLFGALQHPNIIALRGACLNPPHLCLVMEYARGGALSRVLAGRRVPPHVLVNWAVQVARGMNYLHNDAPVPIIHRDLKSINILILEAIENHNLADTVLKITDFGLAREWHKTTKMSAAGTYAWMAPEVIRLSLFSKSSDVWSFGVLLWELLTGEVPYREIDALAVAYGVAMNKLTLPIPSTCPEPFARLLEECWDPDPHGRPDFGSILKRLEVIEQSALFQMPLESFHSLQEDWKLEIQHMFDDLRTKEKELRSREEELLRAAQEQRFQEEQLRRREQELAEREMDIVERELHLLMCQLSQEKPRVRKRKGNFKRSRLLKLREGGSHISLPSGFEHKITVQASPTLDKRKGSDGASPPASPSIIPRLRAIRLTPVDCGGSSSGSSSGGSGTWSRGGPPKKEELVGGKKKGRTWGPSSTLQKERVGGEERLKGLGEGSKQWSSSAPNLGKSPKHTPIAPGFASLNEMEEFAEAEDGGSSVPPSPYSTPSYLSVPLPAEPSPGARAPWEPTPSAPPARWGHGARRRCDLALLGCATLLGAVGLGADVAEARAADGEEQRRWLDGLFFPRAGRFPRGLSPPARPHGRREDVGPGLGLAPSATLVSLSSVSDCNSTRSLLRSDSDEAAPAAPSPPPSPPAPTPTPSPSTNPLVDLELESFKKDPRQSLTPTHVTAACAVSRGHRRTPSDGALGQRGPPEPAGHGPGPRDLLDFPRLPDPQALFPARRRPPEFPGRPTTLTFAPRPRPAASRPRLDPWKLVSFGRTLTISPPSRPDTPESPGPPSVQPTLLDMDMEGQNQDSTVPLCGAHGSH

[11] = target: Myosin light chain kinase 2, skeletal/cardiac muscle (Homo sapiens) (UniProt Q9H1R3); assay: Inhibition of human recombinant skMLCK at 40 nM related to control ULK1
Sequence of Myosin light chain kinase 2, skeletal/cardiac muscle (Homo sapiens) (Q9H1R3 whole entry): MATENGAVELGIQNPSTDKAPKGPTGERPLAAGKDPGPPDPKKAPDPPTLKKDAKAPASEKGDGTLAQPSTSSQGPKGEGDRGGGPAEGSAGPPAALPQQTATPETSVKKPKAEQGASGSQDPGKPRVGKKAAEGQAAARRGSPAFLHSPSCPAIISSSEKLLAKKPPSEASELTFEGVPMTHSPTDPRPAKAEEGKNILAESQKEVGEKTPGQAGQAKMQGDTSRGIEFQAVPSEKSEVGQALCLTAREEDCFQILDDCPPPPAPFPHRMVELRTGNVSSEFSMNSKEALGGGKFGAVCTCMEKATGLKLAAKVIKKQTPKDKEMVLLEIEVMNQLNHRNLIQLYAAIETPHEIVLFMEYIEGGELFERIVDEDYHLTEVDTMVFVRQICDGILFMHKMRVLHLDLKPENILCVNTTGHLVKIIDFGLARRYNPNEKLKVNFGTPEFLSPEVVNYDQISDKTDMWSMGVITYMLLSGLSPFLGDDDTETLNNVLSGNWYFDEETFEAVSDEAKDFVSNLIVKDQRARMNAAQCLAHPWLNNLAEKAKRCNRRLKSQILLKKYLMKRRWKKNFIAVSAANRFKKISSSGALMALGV

fold change (FC) [1]: 0.23
fold change (FC) [2]: 0.46
inhibition [3]: 0%
fold change (FC) [4]: 0.2
Compound: CNC(=O)c1ccccc1Oc1nc(Nc2cc(OC)c(OC)c(OC)c2)ncc1Br

fold change (FC) [5]: 0
fold change (FC) [6]: 0
inhibition [7]: 5%
fold change (FC) [8]: 0.13
Compound: CC(C)[C@H](NC(=O)c1cc(-c2cnn3cc(-c4ccc(OCCN5CCCCC5)cc4)cnc23)cs1)C(F)(F)F

fold change (FC) [9]: 0.4
fold change (FC) [10]: 0
fold change (FC) [11]: 0
Compound: O=C(N[C@@H](C1CC1)C(F)(F)F)c1cc(-c2cnn3cc(-c4ccc(F)cc4)cnc23)cs1
